Source: PubChem
The list is not random: actives were taken first. Their share in the collection is about 1.5%.
CHT PAM = allosterically activates the human high affinity choline transporter. 310,000 tested, 0.49% active. CHT-expressing cells, membrane potential dye, choline EC20; active compounds read high; LV-AA mutant CHT in HEK293 cells. B-score at 10 µM. Q9GZV3. AID 488977;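 active = initial fluorescence not abnormally high and integrated response B-score, plate-corrected, over 3 SD above library mean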
Target sequence (Q9GZV3 whole entry, looked up): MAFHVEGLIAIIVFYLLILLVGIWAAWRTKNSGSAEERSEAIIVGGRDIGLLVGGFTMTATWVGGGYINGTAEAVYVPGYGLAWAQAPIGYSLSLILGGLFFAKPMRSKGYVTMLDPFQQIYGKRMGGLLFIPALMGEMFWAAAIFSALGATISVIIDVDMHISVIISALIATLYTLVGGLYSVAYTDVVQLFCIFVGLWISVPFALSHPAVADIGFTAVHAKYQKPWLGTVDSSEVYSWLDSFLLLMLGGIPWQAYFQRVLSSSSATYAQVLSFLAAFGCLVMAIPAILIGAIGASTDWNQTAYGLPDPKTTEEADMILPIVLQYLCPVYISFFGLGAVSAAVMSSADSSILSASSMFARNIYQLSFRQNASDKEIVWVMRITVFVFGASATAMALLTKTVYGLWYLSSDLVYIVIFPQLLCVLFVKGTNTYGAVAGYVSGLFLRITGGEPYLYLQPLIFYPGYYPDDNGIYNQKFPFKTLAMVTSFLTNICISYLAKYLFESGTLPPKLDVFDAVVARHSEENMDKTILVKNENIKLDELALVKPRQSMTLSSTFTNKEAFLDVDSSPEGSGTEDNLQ
VLA-4 inh = inhibition in a human VLA-4 binding assay; P13612; VLA-4 expressing cells, ligand binding flow cytometry; inhibition, % (about 7 µM as worked out from the volumes in the protocol); 330,000 tested, 0.2% active; in the data active = inhibition above about 50%
T cell modulator = T cell immune modulation candidate; 2C CD8+ T cell-vesicle binding, flow cytometry; active compounds read low; response (vesicle binding), % at 7 µM; 330,000 tested, 0.068% active; AID 2052;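 active = response, share of CD8 T cells binding vesicles, and their 90th percentile fluorescence all below set limits, cut at about 80% in these data, passing the limit was not always enough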;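 note: values below 100% mean blocked vesicle binding to the CD8+ T cells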
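Assay system – 2C mouse CD8+ T cells · Also added – QL9-loaded Drosophila micro-vesicles · Timing – Cell–vesicle co-incubation 1.5 h at 37 °C, staining 20 min on ice · Signal – flow cytometry of vesicle-bound cells · Measure – percent CD8+ FL2 mean versus row control · Controls – Peptide-free naked vesicles (low) and QL9 vesicles with 0.7% DMSO vehicle (high)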
CHT block = inhibitors of human choline transporter CHT; Q9GZV3; CHT-expressing cells, membrane potential dye, choline response; active compounds read low; 310,000 tested, 0.86% active; B-score at 10 µM;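 active = B-score over 3 SD under the library average, and starting fluorescence ratio not unusually high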;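 note: choline stimulus applied at its EC90 after an EC20 pre-addition; B-score computed on integrated fluorescence ratio after choline addition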
CHT activ conf = confirmation of human choline transporter (CHT) activators | shares compounds with CHT PAM | CHT-expressing cells, membrane potential dye fluorescence (FDSS); % of choline EC20–EC90 response window; HEK293 expressing CHT LV-AA mutant; choline added at its EC20 | activation, % at 10 µM | 2,500 tested, 91% active;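 active = primary screen active, with duplicate mean activation above negative control mean plus 3 SD, cut at about 11% in these data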
HEK293 MP dye = counter-screen for CHT activators: effect in parental HEK293 cells | ratio readout change at 10 µM, hits read low | shares compounds with CHT PAM | 2,500 tested, 62% active | membrane potential dye fluorescence (FDSS); measured after EC20 choline addition;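 active = duplicate-averaged ratio beyond 3 SD from buffer wells, up or down, though filed actives are nearly all decreases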
Starred values were filed as active, the others as inactive; i = inactive; · = not tested or not shown.

SMILES	CHT PAM	VLA-4 inh	T cell modulator	CHT block	CHT activ conf	HEK293 MP dye
CN1CCN(C(=O)CSc2nc(-c3cccs3)cc(-c3cccs3)c2C#N)CC1	i	-25	182	i	·	·
COc1ccc(C(=O)/C=C/c2ccsc2)cc1CSCC(=O)O	i	1	378	i	·	·
CCC1=[N+](CC(=O)c2ccc(C)cc2)CCn2c(C)ccc21	i	0	205	i	32*	i
O=C1CC2C(CC(OC(=O)c3ccc(-c4ccccc4)cc3)C2CO)O1 (centres undefined)	i	16	522	i	·	·
Cc1cc[n+](Cc2ccccc2)c(N)c1	i	-6	737	i	·	·
Cc1cc2ncn(-c3ncnc4scc(-c5ccccc5)c34)c2cc1C	8.4*	17	713	i	21*	i
Cn1c(=O)c2c(nc(SCCN3CCOCC3)n2C)n(C)c1=O	i	16	244	i	51*	-51*
COc1ccc([C@H]2CC(=O)C=C(c3cc(C=O)ccc3OC)C2)cc1	·	-9	446	·	·	·
CCOc1ccc(CN(C)C(=O)CNC(=O)c2sc3ccccc3c2Cl)cc1	·	8	324	·	·	·
CN1CCN(Cc2nc3c(c(=O)n(C)c(=O)n3C)n2CCCc2ccccc2)CC1	8*	-4	854	i	48*	-36*
COc1ccc(-c2cc(=O)c3cc(OC)ccc3o2)cc1	i	41	348	i	·	·
O=C(O)c1ccccc1C(=O)Nc1c(-c2ccccc2)nc2ccccn12	i	4	192	i	·	·
O=c1cc(CN2CCN(CCO)CC2)c2cc3c(cc2o1)CCC3	i	4	310	i	46*	-44*
CCCCCn1c(SCCN2CCOCC2)nc2c1c(=O)[nH]c(=O)n2C	i	-7	217	i	39*	-37*
NCc1cc2c3c(c1)CCCN3CCC2	i	18	320	i	13*	-100*
COc1cc(-c2noc(C)c2C#Cc2ccccn2)cc(OC)c1OC	9.5*	-13	545	i	30*	i
COC(=O)COc1ccc2c(c1)O/C(=C\c1cccc([N+](=O)[O-])c1)C2=O	i	11	251	i	·	·
CCCCn1c(N)c(N(CCOC)C(=O)COc2ccc(Cl)cc2)c(=O)[nH]c1=O	i	-3	316	i	·	·
CN(C)C=NCCn1c(N2CCOCC2)nc2c1c(=O)n(C)c(=O)n2C	14*	19	595	i	68*	-70*
COC(=O)Cn1c(=O)oc2ccc(C)cc21	i	4	713	i	·	·
O=S(=O)(c1ccc(NC(=S)N/N=C/c2ccc(O)c(O)c2)cc1)N1CCOCC1	i	-5	175	i	·	·
O=C(NCCN1CCCC1)c1cccc(Cl)c1	i	2	246	i	·	·
Cc1cc(=O)n2nc(N3CCCC(C(=O)NC4CCC(C)CC4)C3)sc2n1 (centres undefined)	i	-5	339	i	·	·
Cc1cc(=O)n2c3ccccc3n(CC(O)CN3CCCC3)c2c1C#N (centres undefined)	6.9*	17	430	i	52*	-46*
CC1CCN(CCCNC(=O)c2ccc(CSCc3cccc(Cl)c3)o2)CC1	8.3*	-1	326	i	49*	-35*
SMILES	CHT PAM	VLA-4 inh	T cell modulator	CHT block	CHT activ conf	HEK293 MP dye
COc1ccc(C(CC(=O)Nc2cc([N+](=O)[O-])ccc2OC)c2ccccc2)cc1 (centres undefined)	i	-6	175	i	·	·
COc1ccc(/C=C2\Oc3cc(OCC(N)=O)ccc3C2=O)cc1OC	6.2*	-6	414	i	46*	-37*
CCN(CC)CCn1c(=N)n(CC(O)COc2cccc(C)c2)c2ccccc21 (centres undefined)	6.4*	1	176	i	54*	i
CCCc1n(CC)c2ccccc2[n+]1CC(O)COC1CCCCC1 (centres undefined)	7*	-1	421	i	40*	i
O=C(O)C1=C[C@@H](c2coc3ccccc3c2=O)C[C@@H](OCCCCO)O1	i	39	351	i	·	·
O=C1CNC(=S)N1Cc1ccccc1	i	8	462	i	·	·
